Assay outcomes deposited in PubChem by several laboratories.
Compounds with a hit are over-represented: about 2.5% of the library has one in this group of screens.
MEKK3 PB1 HTS – MEKK3-MEK5 PB1 interaction, increase or decrease. bead-based flow cytometry, Alexa488-MEK5 binding to MEKK3; actives lie on both sides; 0 = blocked by unlabeled MEK5, 100 = vehicle. Q99759. hit rate 1.4% among 290,000. binding response (% of control), % at 10 µM. AID 1529;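 active = binding response more than 3 SD above or below the average of its plate-row segment, actives on both sides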;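 also: Alexa488 bead fluorescence after subtracting the streptavidin-only scavenger bead signal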
Target sequence (Q99759 whole entry, looked up): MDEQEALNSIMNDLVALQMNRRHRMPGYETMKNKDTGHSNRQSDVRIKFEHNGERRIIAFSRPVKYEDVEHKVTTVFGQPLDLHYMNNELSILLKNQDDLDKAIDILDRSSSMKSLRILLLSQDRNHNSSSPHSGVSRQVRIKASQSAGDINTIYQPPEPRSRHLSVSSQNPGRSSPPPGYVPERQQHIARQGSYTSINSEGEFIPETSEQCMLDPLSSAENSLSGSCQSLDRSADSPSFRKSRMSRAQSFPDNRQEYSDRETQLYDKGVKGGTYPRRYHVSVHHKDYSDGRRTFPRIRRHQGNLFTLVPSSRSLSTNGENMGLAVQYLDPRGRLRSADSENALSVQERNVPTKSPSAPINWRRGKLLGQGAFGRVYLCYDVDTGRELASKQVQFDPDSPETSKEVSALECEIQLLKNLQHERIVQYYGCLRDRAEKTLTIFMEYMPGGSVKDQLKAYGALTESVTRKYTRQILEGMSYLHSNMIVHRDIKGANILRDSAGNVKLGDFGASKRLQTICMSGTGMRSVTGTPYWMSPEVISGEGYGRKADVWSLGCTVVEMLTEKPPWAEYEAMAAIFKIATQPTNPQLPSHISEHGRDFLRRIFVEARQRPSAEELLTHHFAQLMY
MEKK2wt PB1 HTS – raises or lowers MEK5 binding to wildtype human MEKK2 PB1 domain | hit rate 1.1% among 290,000 | binding response (% of control), % at 10 µM | Q9Y2U5 | bead flow cytometry, Alexa488-MEK5 binding to MEKK2 WT; actives lie on both sides; in the data active = binding response below about 67% or above about 130%
Rce1 inhib – yeast Ras-converting enzyme inhibition; Q03530; yeast membranes, quenched prenylated peptide cleavage fluorescence; calls only; hit rate 0.27% among 290,000;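 active = fall in fluorescence gain of 50% or more versus controls, with final raw signal at or below 3038400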
T cell modulator – T cell immune modulation candidate; 2C CD8+ T cell-vesicle binding, flow cytometry; active compounds read low; response (vesicle binding), % at 7 µM; hit rate 0.068% among 330,000; AID 2052;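 active = response, share of CD8 T cells binding vesicles, and their 90th percentile fluorescence all below set limits, cut at about 80% in these data, passing the limit was not always enough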;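 also: values below 100% mean blocked vesicle binding to the CD8+ T cells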
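Incubation: binding step 1.5 h, 37 °C, antibody labelling 20 min, ice; system: murine 2C transgenic CD8+ T lymphocytes; technique: cytometric PE anti-B7-1 and Alexa647 anti-CD8 signals after 1% paraformaldehyde fixation; also added: QL9-charged Drosophila Ld/ICAM-1/B7-1 vesicles; control set: naked versus QL9-loaded vesicles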
MEKK2mut PB1 HTS – signal of MEK5 binding to mutant human MEKK2 PB1 domain; bead flow cytometry, Alexa488-MEK5 binding to MEKK2 mutant; percent response, % at 10 µM; hit rate 0.35% among 290,000; in the data active = percent response above about 24%, passing the limit was not always enough
UCH37 DUB inh – blocks the human deubiquitinase UCH37; Q9Y5K5; purified proteasome/UCH37, Ub-AMC cleavage fluorescence; inhibition, % (test concentration not listed); hit rate 0.33% among 330,000; AID 588478;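 active = mean inhibition over replicate wells above about 20%, limit read from the data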
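Material: human UCH37 enzyme supplied as purified proteasome complex. Measure: % inhibition of Ub-AMC cleavage fluorescence. Medium: pH 7.4 Tris-HCl (50 mM) with ovalbumin, ATP-MgCl2, DTT. Times: 30 min preincubation with enzyme, 25 min cleavage at room temperature. Detection: AMC fluorescence intensity at 355/460 nm.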
MEKK2wt confirm – raises or lowers MEK5 binding to wildtype human MEKK2, retest. shares compounds with MEKK3 PB1 HTS. bead flow cytometry, Alexa488-MEK5 binding to MEKK2 WT; actives lie on both sides. binding response (% of control), % at 10 µM. hit rate 2.4% among 5,900; in the data active = binding response below about 16% or above about 210%; inactive = in between
MEKK2mut confirm – signal of MEK5 binding to mutant human MEKK2, retest; shares compounds with MEKK3 PB1 HTS; bead flow cytometry, Alexa488-MEK5 binding to MEKK2 mutant; percent response, % at 10 µM; hit rate 2% among 5,900; in the data active = percent response mostly above about 71%, no sharp cut-off; inactive = mostly below about 38%;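 also: higher means compound restores mutant binding toward wildtype level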
MEKK3-MEK5 inh – MEKK3-MEK5 PB1 inhibition, single concentration confirmation. shares compounds with MEKK3 PB1 HTS. bead flow cytometry, Alexa488-MEK5 binding to MEKK3; active compounds read low. binding response (% of control), % at 10 µM. hit rate 1.8% among 5,900;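 active = binding response below 72% of control, or above a set upper limit, though filed actives all read lower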;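 also: lower values mean stronger disruption of MEK5 binding to MEKK3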
Numbers stand for hits; - = inactive; . = no result given; ! = a repeat was not active; [ ] = remark or other dose.

SMILES	MEKK3 PB1 HTS	MEKK2wt PB1 HTS	Rce1 inhib	T cell modulator	MEKK2mut PB1 HTS	UCH37 DUB inh	MEKK2wt confirm	MEKK2mut confirm	MEKK3-MEK5 inh
CCn1c(C)c(C2=CCN(S(=O)(=O)c3ccc(C)cc3)CC2)c2ccccc21	-	6.0[inhibitor]	-	-	-	-	-	-	-
CCS(=O)(=O)Nc1cccc(C2=NN(S(=O)(=O)CC)C(c3ccccc3)C2)c1 (stereo not given)	-	142.0	-	-	355.0	-	-	-	-
CCc1ccccc1NC(=O)CSc1nc2n[nH]c(C)c2c(=N)n1-c1ccc(OC)cc1	-	-	.	.	-	-	.	.	.
CCOc1ccc2ccccc2c1C=NNC(=O)c1c(C)cc(C)[nH]c1=O	.	.	.	.	.	-	.	.	.
COc1ccc(/C=N\NC(=O)CCc2c(C)n[nH]c2C)c(OC)c1OC	134.0	-	-	-	-	.	-	-	-
COc1ccc(Nc2cc(C(=O)NCCCN3CCOCC3)c3ccccc3n2)cc1OC	-	-	-	-	-	-	.	.	.
CCCCc1nnc(NC(=O)CSc2nc(O)c(-c3ccccc3)c(=O)[nH]2)s1	-	.	-	-	533.0	-	-	-	-
COc1cc(C=NOCC(=O)NC2CCS(=O)(=O)C2)ccc1OC(F)F (stereo not given)	.	.	.	.	.	-	.	.	.
O=C(NNC(=S)Nc1cccc2ccccc12)c1cccc(Br)c1	80.0[inhibitor]	-	-	-	-	-	-	-	-
O=[N+]([O-])c1ccc(N2CCNCC2)cc1Sc1nc2ccccc2[nH]1	-	144	-	-	-	-	-	-	-
COC(=O)C1=C(C)Nc2nnnn2C1c1cc(OC)ccc1OC (stereo not given)	-	-	-	-	-	-	.	.	.
CN1C(=O)NC(c2ccc(O)cc2)C2=C1CN(c1ccc(O)cc1)C2=O (stereo not given)	147.0	-	.	-	-	-	-	-	-
O=C(CSc1ccc2ccccc2c1)NC1CCCc2ccccc21 (stereo not given)	130	-	-	-	-	-	-	-	-
CCCc1cc(=O)[nH]c(NN=C/C=C\c2ccccc2)n1	.	.	.	.	.	-	.	.	.
Cc1ccc2[nH]c(=O)c(CN(Cc3cccnc3)Cc3nnnn3CC3CCCO3)cc2c1 (stereo not given)	135	-	-	-	-	-	-	-	-
Cc1cc(C)nc(N=C(N)Nc2ccc(S(=O)(=O)O)cc2)n1	.	.	.	.	.	-	.	.	.
COc1cccc(C=NN2CCN(C)CC2)c1	.	.	.	.	.	-	.	.	.
Cc1cccc([C@H]2[C@@H]3C=CCC[C@@H]3C(=O)N2Cc2ccccc2)c1	.	.	.	.	.	-	.	.	.
O/N=C/c1ccc2cccc(OCc3ccccc3)c2n1	-	-	-	-	-	.	.	.	.
CCCCNc1c([N+](=O)[O-])cc(C(=O)O)cc1[N+](=O)[O-]	138.0	-	-	-	-	-	-	-	-
CCN1CCCC1CNc1ncnc2c1[nH]c1ccc(Cl)cc12 (stereo not given)	-	-	-	-	35	-	-	-	-
O=C(O)C1Cc2c([nH]c3ccccc23)C(c2ccc3c(c2)OCO3)N1 (stereo not given)	-	6.0[inhibitor]	-	-	-	-	-	-	-
C/C=C(\C)C(=O)NCCN1C2=NC[C@@H](C)N2C[C@@H]1Cc1ccc(OC)cc1	-	-	-	-	-	-	.	.	.
CCC(C)NC(=O)CCC(=O)Nc1ccc2nc(N3CC(C)CC(C)C3)cc(C)c2c1 (stereo not given)	-	9.0	-	-	90.0	-	-	-	-
CCOc1ccc(/C(O)=C2\C(=O)C(=O)N(c3cc(C)on3)C2c2ccccc2OC)cc1 (stereo not given)	2.0[inhibitor]	2.0[inhibitor]	-	-	-	-	-	-	-
Cc1ccc(-c2csc(N)n2)s1	-	-	-	-	-	-	.	.	.
O=C(NC(=S)NCCC1=CCCCC1)c1ccccc1Br	-	-	-	-	-	.	.	.	.
Cc1ccc(C=NNC(=O)CSc2nc3ccccc3n2Cc2ccc(Cl)cc2)o1	.	.	.	.	.	-	.	.	.
